Test results from publication PMC10718585 (RSC Medicinal Chemistry, 2023).

Key:
T98 cells = assay: PrestoBlue dose–response cell viability assay, 5 d; type: cell-based, human; details: T98 versus U87 and bEnd.3, 3-point screen
[1] = test system: U87, T98 and bEnd.3 cells; assay: PrestoBlue cell viability screen, cell line not given; type: cell-based; details: BEND3, 120 h
In short: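 bEnd.3 cells, grown in DMEM with 10% FBS and 2 mM L-glutamine, seeded at 1 × 10^4 per well. After 48 h at 37 °C/5% CO2 the medium was replaced and 20× compound dilutions in DMEM added (3–30 μM 3-point or 0.03–30 μM semi-log 7-point). DMSO 0.1% v/v served as untreated control. After 5 d, PrestoBlue was added for 60–90 min (ex 540/em 590 nm). EC50 came from a four-parameter logistic fit, minimum constrained to zero, normalised to untreated cells.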

U87 cells = assay: PrestoBlue dose–response cell viability assay, 5 d; type: cell-based, human; details: U87, 3-point screen
LCK = LCK (Homo sapiens, UniProt P06239); assay: Z′-LYTE kinase inhibition; type: biochemical; details: 3-point dose–response (0.1, 1, 10 μM), ATP Km app
Sequence of LCK (P06239 whole entry): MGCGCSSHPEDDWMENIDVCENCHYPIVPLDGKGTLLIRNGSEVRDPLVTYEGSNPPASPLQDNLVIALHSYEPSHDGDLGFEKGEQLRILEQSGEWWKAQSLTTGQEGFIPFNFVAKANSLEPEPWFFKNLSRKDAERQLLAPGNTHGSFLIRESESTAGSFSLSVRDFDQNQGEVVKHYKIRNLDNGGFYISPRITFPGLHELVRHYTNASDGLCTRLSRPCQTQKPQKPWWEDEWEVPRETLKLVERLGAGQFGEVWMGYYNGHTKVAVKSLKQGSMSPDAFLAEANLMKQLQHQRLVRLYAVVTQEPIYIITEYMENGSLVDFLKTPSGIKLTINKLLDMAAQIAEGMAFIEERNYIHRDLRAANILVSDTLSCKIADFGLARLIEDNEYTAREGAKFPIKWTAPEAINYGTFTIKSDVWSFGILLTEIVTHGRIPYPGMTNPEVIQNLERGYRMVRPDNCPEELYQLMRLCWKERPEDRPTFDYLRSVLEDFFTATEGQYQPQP
In short: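 Z′-LYTE FRET assay: a peptide substrate tagged with a FRET pair, with protease cleavage distinguishing phospho from non-phospho peptide, read ratiometrically. Wild-type kinase was tested at 0.1, 1 and 10 μM in duplicate, with 1% DMSO and ATP at apparent Km. 100% inhibition was set without ATP; 0% used a synthetically phosphorylated substrate peptide. IC50 came from the dose-response curve.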

## CNc1ncc2c(C#CCN3CCCCCC3)nn(CC3CCCC3)c2n1 [B21]
T98 cells
  antiproliferative selectivity profile: selective antiproliferative profile against the T98 cell line

## CCOC(=O)N1CCN(CC#Cc2nn(CC3CCCC3)c3nc(NC)ncc23)CC1 [B23]
T98 cells
  antiproliferative selectivity profile: selective antiproliferative profile against the T98 cell line

## CC1CCN(CC#Cc2nn(CC3CCCC3)c3ncnc(N)c23)CC1 [A3]
[1]
  EC50: < 30 µM

## Cn1nnc2c(C(N)=O)ncn2c1=O [TMZ, temozolomide]
U87 cells
  antiproliferative activity: some level of antiproliferative activity

## CNc1ncc2c(C#CCN3CCC(NC(C)=O)CC3)nn(CC3CCCC3)c2n1 [B16]
T98 cells
  antiproliferative selectivity profile: selective antiproliferative profile against the T98 cell line

## CCOC(=O)C1CCN(CC#Cc2nn(CC3CCCC3)c3nc(NC)ncc23)CC1 [B22]
T98 cells
  antiproliferative selectivity profile: selective antiproliferative profile against the T98 cell line

## CN(C)C1CCN(CC#Cc2nn(C3CCCC3)c3nc(NCc4ccccc4)ncc23)C1 (stereo not shown) [B58, N-Benzyl-1-cyclopentyl-3-(3-(3-(dimethylamino)pyrrolidine-1-yl)prop-1-yn-1-yl)-1H-pyrazolo[3,4-d]pyrimidin-6-amine]
LCK
  IC50: 2270 nM
